According to ChEMBL document CHEMBL4038305, “Benzoxaborole Antimalarial Agents. Part 5. Lead Optimization of Novel Amide Pyrazinyloxy Benzoxaboroles and Identification of a Preclinical Candidate” (J Med Chem, 2017):

Legend:
Plasmodium berghei [1] = assay: Antimalarial activity against Plasmodium berghei infected in Swiss Webster mouse assessed as mouse survival rate at 3 mg/kg administered once daily via oral gavage for 4 consecutive days beginning 1 hr after infection measured on day 6 post infection relative to control; assay type: functional
How it was run: (§1)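 P. berghei-infected erythrocytes taken from a previously infected mouse were injected intraperitoneally. Oral dosing, once daily for 4 consecutive days, began 1 h after infection, in polyethylene glycol 300/propylene glycol/water (55/25/20 by weight). Chloroquine at 30 mg/kg was the positive control, with a vehicle-only group. Percent survival was recorded daily from day 4 to day 20.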

Plasmodium berghei [2] = assay: Antimalarial activity against Plasmodium berghei infected in Swiss Webster mouse assessed as mouse survival rate at 1 mg/kg administered once daily via oral gavage for 4 consecutive days beginning 1 hr after infection measured on day 4 post infection relative to control; assay type: functional
How it was run: (§2)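 Mice given an intraperitoneal injection of P. berghei-infected erythrocytes taken from a previously infected animal. Oral dosing once daily for 4 consecutive days, starting 1 h after infection. Vehicle: polyethylene glycol 300/propylene glycol/water (weight ratio 55/25/20). Percent survival recorded daily from day 4 to day 20. Chloroquine 30 mg/kg and vehicle-only groups served as controls.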

Plasmodium berghei [3] = assay: Antimalarial activity against Plasmodium berghei infected in Swiss Webster mouse assessed as mouse survival rate at 33 mg/kg administered once daily via oral gavage for 4 consecutive days beginning 1 hr after infection measured on day 7 post infection relative to control; assay type: functional; how it was run: as §1
Plasmodium falciparum [4] = assay: Antimalarial activity against chloroquine-sensitive Plasmodium falciparum 3D7 infected in human erythrocytes assessed as reduction in [3H]-hypoxanthine incorporation preincubated for 24 hrs followed by [3H]-hypoxanthine addition measured after 24 hrs by scintillation counting method; assay type: functional, cell-based
How it was run: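 P. falciparum 3D7 cultures were exposed to the compound for 48 h, with atovaquone as the reference control. IC50 was taken from three replicates.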

Plasmodium falciparum [5] = assay: Antimalarial activity against chloroquine-resistant Plasmodium falciparum W2 infected in human erythrocytes after 48 hrs by YOYO-1 dye based flow cytometric analysis; assay type: functional, cell-based; details: W2, 48 h
How it was run: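 P. falciparum W2 cultures were exposed to the compound for 48 h, with artemisinin and chloroquine as reference controls. IC50 was taken from two independent replicates.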

Plasmodium berghei [6] = assay: Antimalarial activity against Plasmodium berghei infected in Swiss Webster mouse assessed as mouse survival rate at 100 mg/kg administered once daily via oral gavage for 4 consecutive days beginning 1 hr after infection measured on day 9 post infection relative to control; assay type: functional; how it was run: as §2
Plasmodium berghei [7] = assay: Antimalarial activity against Plasmodium berghei infected in Swiss Webster mouse assessed as mouse survival rate at 100 mg/kg administered once daily via oral gavage for 4 consecutive days beginning 1 hr after infection measured on day 10 post infection relative to control; assay type: functional; how it was run: as §2
Plasmodium berghei [8] = assay: Antimalarial activity against Plasmodium berghei infected in Swiss Webster mouse assessed as mouse survival rate at 100 mg/kg administered once daily via oral gavage for 4 consecutive days beginning 1 hr after infection measured on day 13 post infection relative to control; assay type: functional; how it was run: as §2
Plasmodium berghei [9] = assay: Antimalarial activity against Plasmodium berghei infected in Swiss Webster mouse assessed as mouse survival rate at 3 mg/kg administered once daily via oral gavage for 4 consecutive days beginning 1 hr after infection measured on day 4 post infection relative to control; assay type: functional; how it was run: as §1
Plasmodium berghei [10] = assay: Antimalarial activity against Plasmodium berghei infected in Swiss Webster mouse assessed as mouse survival rate at 33 mg/kg administered once daily via oral gavage for 4 consecutive days beginning 1 hr after infection measured on day 6 post infection relative to control; assay type: functional; how it was run: as §1
Plasmodium berghei [11] = assay: Antimalarial activity against Plasmodium berghei infected in Swiss Webster mouse assessed as mouse survival rate at 100 mg/kg administered once daily via oral gavage for 4 consecutive days beginning 1 hr after infection measured on day 6 post infection relative to control; assay type: functional; how it was run: as §2
Plasmodium berghei [12] = assay: Antimalarial activity against Plasmodium berghei infected in Swiss Webster mouse assessed as mouse survival rate at 33 mg/kg administered once daily via oral gavage for 4 consecutive days beginning 1 hr after infection measured on day 8 post infection relative to control; assay type: functional; how it was run: as §1
Plasmodium berghei [13] = assay: Antimalarial activity against Plasmodium berghei infected in Swiss Webster mouse assessed as mouse survival rate at 11 mg/kg administered once daily via oral gavage for 4 consecutive days beginning 1 hr after infection measured on day 7 post infection relative to control; assay type: functional; how it was run: as §1
Plasmodium berghei [14] = assay: Antimalarial activity against Plasmodium berghei infected in Swiss Webster mouse assessed as mouse survival rate at 100 mg/kg administered once daily via oral gavage for 4 consecutive days beginning 1 hr after infection measured on day 12 post infection relative to control; assay type: functional; how it was run: as §2
Plasmodium berghei [15] = assay: Antimalarial activity against Plasmodium berghei infected in Swiss Webster mouse assessed as mouse survival rate at 100 mg/kg administered once daily via oral gavage for 4 consecutive days beginning 1 hr after infection measured on day 14 post infection relative to control; assay type: functional; how it was run: as §2
Plasmodium berghei [16] = assay: Antimalarial activity against Plasmodium berghei infected in Swiss Webster mouse assessed as mouse survival rate at 1 mg/kg administered once daily via oral gavage for 4 consecutive days beginning 1 hr after infection measured on day 6 post infection relative to control; assay type: functional; how it was run: as §2
Plasmodium berghei [17] = assay: Antimalarial activity against Plasmodium berghei infected in Swiss Webster mouse assessed as mouse survival rate at 3 mg/kg administered once daily via oral gavage for 4 consecutive days beginning 1 hr after infection measured on day 5 post infection relative to control; assay type: functional; how it was run: as §1
Plasmodium berghei [18] = assay: Antimalarial activity against Plasmodium berghei infected in Swiss Webster mouse assessed as mouse survival rate at 33 mg/kg administered once daily via oral gavage for 4 consecutive days beginning 1 hr after infection measured on day 5 post infection relative to control; assay type: functional; how it was run: as §1
Plasmodium berghei [19] = assay: Antimalarial activity against Plasmodium berghei infected in Swiss Webster mouse assessed as mouse survival rate at 33 mg/kg administered once daily via oral gavage for 4 consecutive days beginning 1 hr after infection measured on day 9 post infection relative to control; assay type: functional; how it was run: as §1
Plasmodium berghei [20] = assay: Antimalarial activity against Plasmodium berghei infected in Swiss Webster mouse assessed as mouse survival rate at 1 mg/kg administered once daily via oral gavage for 4 consecutive days beginning 1 hr after infection measured on day 7 post infection relative to control; assay type: functional; how it was run: as §2
Plasmodium berghei [21] = assay: Antimalarial activity against Plasmodium berghei infected in Swiss Webster mouse assessed as mouse survival rate at 11 mg/kg administered once daily via oral gavage for 4 consecutive days beginning 1 hr after infection measured on day 6 post infection relative to control; assay type: functional; how it was run: as §1
Plasmodium berghei [22] = assay: Antimalarial activity against Plasmodium berghei infected in Swiss Webster mouse assessed as mouse survival rate at 100 mg/kg administered once daily via oral gavage for 4 consecutive days beginning 1 hr after infection measured on day 11 post infection relative to control; assay type: functional; how it was run: as §2
Plasmodium berghei [23] = assay: Antimalarial activity against Plasmodium berghei infected in Swiss Webster mouse assessed as mouse survival rate administered once daily via oral gavage for 4 consecutive days beginning 1 hr after infection measured on day 4 post infection; assay type: functional; how it was run: as §2
Plasmodium berghei [24] = assay: Antimalarial activity against Plasmodium berghei infected in Swiss Webster mouse assessed as mouse survival rate at 100 mg/kg administered once daily via oral gavage for 4 consecutive days beginning 1 hr after infection measured on day 4 post infection relative to control; assay type: functional; how it was run: as §2
Plasmodium berghei [25] = assay: Antimalarial activity against Plasmodium berghei infected in Swiss Webster mouse assessed as mouse survival rate at 11 mg/kg administered once daily via oral gavage for 4 consecutive days beginning 1 hr after infection measured on day 4 post infection relative to control; assay type: functional; how it was run: as §1
Plasmodium berghei [26] = assay: Antimalarial activity against Plasmodium berghei infected in Swiss Webster mouse assessed as mouse survival rate at 100 mg/kg administered once daily via oral gavage for 4 consecutive days beginning 1 hr after infection measured on day 5 post infection relative to control; assay type: functional; how it was run: as §2
Plasmodium berghei [27] = assay: Antimalarial activity against Plasmodium berghei infected in Swiss Webster mouse assessed as mouse survival rate at 1 mg/kg administered once daily via oral gavage for 4 consecutive days beginning 1 hr after infection measured on day 5 post infection relative to control; assay type: functional; how it was run: as §2
Plasmodium berghei [28] = assay: Antimalarial activity against Plasmodium berghei infected in Swiss Webster mouse assessed as mouse survival rate at 11 mg/kg administered once daily via oral gavage for 4 consecutive days beginning 1 hr after infection measured on day 5 post infection relative to control; assay type: functional; how it was run: as §1
Plasmodium berghei [29] = assay: Antimalarial activity against Plasmodium berghei infected in Swiss Webster mouse assessed as mouse survival rate at 100 mg/kg administered once daily via oral gavage for 4 consecutive days beginning 1 hr after infection measured on day 7 post infection relative to control; assay type: functional; how it was run: as §2
Plasmodium berghei [30] = assay: Antimalarial activity against Plasmodium berghei infected in Swiss Webster mouse assessed as mouse survival rate at 33 mg/kg administered once daily via oral gavage for 4 consecutive days beginning 1 hr after infection measured on day 4 post infection relative to control; assay type: functional; how it was run: as §1
Plasmodium berghei [31] = assay: Antimalarial activity against Plasmodium berghei infected in Swiss Webster mouse assessed as mouse survival rate at 100 mg/kg administered once daily via oral gavage for 4 consecutive days beginning 1 hr after infection measured on day 8 post infection relative to control; assay type: functional; how it was run: as §2
Plasmodium berghei [32] = assay: Antimalarial activity against Plasmodium berghei infected in Swiss Webster mouse assessed as mouse survival rate at 3 mg/kg administered once daily via oral gavage for 4 consecutive days beginning 1 hr after infection measured on day 7 post infection relative to control; assay type: functional; how it was run: as §1

## Cc1c(Oc2cnc(C(=O)N[C@@H](CO)C(C)C)cn2)ccc2c1B(O)OC2
Plasmodium berghei [1]
  survival at 3 mg/kg: 100%
Plasmodium berghei [2]
  survival at 1 mg/kg: 100%
Plasmodium berghei [3]
  survival at 33 mg/kg: 80%
Plasmodium falciparum [4]
  IC50: 0.466 µM
Plasmodium falciparum [5]
  IC50: 0.149 µM
Plasmodium berghei [6]
  survival at 100 mg/kg: 100%
Plasmodium berghei [7]
  survival at 100 mg/kg: 40%
Plasmodium berghei [8]
  survival at 100 mg/kg: 40%
Plasmodium berghei [9]
  survival at 3 mg/kg: 100%
Plasmodium berghei [10]
  survival at 33 mg/kg: 100%
Plasmodium berghei [11]
  survival at 100 mg/kg: 100%
Plasmodium berghei [12]
  survival at 33 mg/kg: 80%
Plasmodium berghei [13]
  survival at 11 mg/kg: 0%
Plasmodium berghei [14]
  survival at 100 mg/kg: 40%
Plasmodium berghei [15]
  survival at 100 mg/kg: 40%
Plasmodium berghei [16]
  survival at 1 mg/kg: 100%
Plasmodium berghei [17]
  survival at 3 mg/kg: 100%
Plasmodium berghei [18]
  survival at 33 mg/kg: 100%
Plasmodium berghei [19]
  survival at 33 mg/kg: 0%
Plasmodium berghei [20]
  survival at 1 mg/kg: 0%
Plasmodium berghei [21]
  survival at 11 mg/kg: 100%
Plasmodium berghei [22]
  survival at 100 mg/kg: 40%
Plasmodium berghei [23]
  ED90: 26.7 mg/kg
Plasmodium berghei [24]
  survival at 100 mg/kg: 100%
Plasmodium berghei [25]
  survival at 11 mg/kg: 100%
Plasmodium berghei [26]
  survival at 100 mg/kg: 100%
Plasmodium berghei [27]
  survival at 1 mg/kg: 100%
Plasmodium berghei [28]
  survival at 11 mg/kg: 100%
Plasmodium berghei [29]
  survival at 100 mg/kg: 100%
Plasmodium berghei [30]
  survival at 33 mg/kg: 100%
Plasmodium berghei [31]
  survival at 100 mg/kg: 100%
Plasmodium berghei [32]
  survival at 3 mg/kg: 0%
